PAD4 inh – human PAD4 inhibitors, primary screen, biochemical, fluorescence polarization, 1536-well format; Protein-arginine deiminase type-4 (Homo sapiens), Q9UM07; recombinant PAD4, RCA probe fluorescence polarization; inhibition, % at 6.36 µM; 330,000 tested, 0.41% active; AID 485272, 2010;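 active = percent inhibition above a cutoff equal to the mean of all tested compounds plus 3 SD, cut at about 15% in these data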;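 also: 0% = PAD4 with RCA probe and DMSO and 100% = probe without PAD4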
SIAE inh – human SIAE inhibitors, primary screen, biochemical, fluorescence polarization, FP-Rh probe, 1536-well HTS | SIAE FP-Rh probe binding | Sialate O-acetylesterase (Homo sapiens), Q9HAT2 | 370,000 tested, 0.69% active | inhibition, % at 9.66 µM;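 active = inhibition above a cutoff: mean of compounds within the control limits plus 3 SD of those, cut at about 17% in these data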;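 also: 0% = plate median of compound wells and 100% = probe without SIAE protein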
RBBP9 inh – human RBBP9 inhibitors, primary screen, biochemical, fluorescence polarization, FP-Rh probe, HTS; Serine hydrolase RBBP9 (Homo sapiens), O75884; recombinant RBBP9; inhibition, % at 7.94 µM; 220,000 tested, 0.2% active;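 active = inhibition above the campaign mean of all tested compounds plus 3 SD, cut at about 14% in these data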;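 also: plate controls were DMSO wells with RBBP9 for no effect and wells lacking RBBP9 protein for full effect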
Target sequence (O75884 whole entry, looked up): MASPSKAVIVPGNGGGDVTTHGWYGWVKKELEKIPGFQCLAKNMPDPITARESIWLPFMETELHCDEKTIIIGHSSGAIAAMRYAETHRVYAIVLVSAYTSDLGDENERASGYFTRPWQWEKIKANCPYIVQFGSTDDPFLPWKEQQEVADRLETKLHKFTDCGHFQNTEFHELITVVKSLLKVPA
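Controls: DMSO-treated enzyme wells and wells lacking RBBP9 | Material: RBBP9 protein | Technique: Fluorescence polarization | Replication: Single well per compound, no replicates | Buffer or medium: Tris-NaCl-Pluronic buffer, pH 8.0 | Timing: 30 min compound preincubation, 45 min probe labeling, 25 °C | Read-out basis: Percent inhibition from mP, scaled between DMSO and no-protein wells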
PRMT1 inh – PRMT1 methyltransferase inhibitors, primary screen, biochemical, fluorescence polarization | recombinant PRMT1, activity-based probe fluorescence polarization | inhibition, % at 2.79 µM | 370,000 tested, 1.3% active | AID 652257, 2013;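 active = inhibition above about 21% made by adding two undisclosed values, limit read from the data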
GSTO1 counter – inhibitors of recombinant GSTO1, primary screen, counter-screen for RBBP9 inhibitor project, biochemical, fluorescence polarization. Glutathione S-transferase omega-1 (Homo sapiens), P78417. 300,000 tested, 1.1% active. inhibition, % at 5.96 µM. activity-based probe fluorescence polarization;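 active = inhibition above the campaign mean inhibition plus 3 SD, cut at about 35% in these data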;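 also: 0% = GSTO1-1 with DMSO and 100% = wells lacking GSTO1-1 enzyme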
Target sequence (P78417 whole entry, looked up): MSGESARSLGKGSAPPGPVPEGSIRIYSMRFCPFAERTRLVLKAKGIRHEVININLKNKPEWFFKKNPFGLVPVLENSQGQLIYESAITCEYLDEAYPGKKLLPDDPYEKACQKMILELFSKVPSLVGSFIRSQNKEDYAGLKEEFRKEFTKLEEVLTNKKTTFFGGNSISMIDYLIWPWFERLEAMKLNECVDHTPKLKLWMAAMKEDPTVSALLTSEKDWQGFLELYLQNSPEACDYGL
PAD4 confirm – human PAD4 inhibitors, confirmation, biochemical, fluorescence polarization; shares compounds with PAD4 inh; recombinant PAD4, RCA probe fluorescence polarization; inhibition, % at 6.36 µM; 1,200 tested, 28% active; AID 488796, 2010;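 active = mean inhibition across replicates above the hit cutoff set by the earlier primary screen, cut at about 15% in these data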;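 also: inhibitors block active-site labeling by the probe so polarization falls; 0% = PAD4 with probe and DMSO and 100% = probe without PAD4 enzyme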
* hit, by the source's call; x = no result given. Shown are actives, neighbours in structure and some others; about 2.7% of the full set was active somewhere.

SMILES | PAD4 inh | SIAE inh | RBBP9 inh | PRMT1 inh | GSTO1 counter | PAD4 confirm
Cc1ccc(NC(=O)c2nc(C)n(-c3ccc([N+](=O)[O-])cc3)n2)cc1 | -1.9 | x | 5.3 | x | 4.3 | x
CCc1nnc(N/N=C/c2ccccc2Cl)n1N | 35.6* | 3.5 | -1.3 | 4.6 | 24.5 | 1.2
O=C(CSC1=NCCS1)Nc1nc2ccccc2s1 | 16.8* | -4.2 | -3.6 | 41.6* | -1.4 | 10.5
O=c1[nH]c(N2CCOCC2)cc2ccccc12 | 19.6* | -1.7 | x | 0.8 | 25.4 | -7.3
O=C(N/N=C/c1c(O)n(-c2ccccc2Cl)c(=O)c2ccccc12)c1cccnc1 | x | 9.0 | 1.2 | 2.8 | x | x
Cc1ccc(C(C[N+](=O)[O-])c2c(C)[nH]n(-c3ccccc3)c2=O)cc1 (centres undefined) | 16.7* | 5.3 | -3.6 | 0.7 | 75.6* | -4.2
COc1ccc(NC(=O)CCCNC(=O)Cn2cnc3sc4c(c3c2=O)CCCC4)c(OC)c1 | 35.1* | -2.9 | x | 3.4 | -2.5 | 3.7
COc1ccc(/C=N/Nc2nnc(C)n2N)cc1OC(C)=O | 44.6* | 3.3 | x | 4.4 | 30.5 | 4.5
COc1ccc(N2C(=O)CSC23C(=O)N2CCCc4cccc3c42)cc1 (centres undefined) | 22.0* | -1.5 | -2.7 | 0.8 | 2.4 | 20.7*
CCc1ccccc1NC(=O)NNC(=O)c1ccc2ccccc2c1O | -0.7 | 15.5 | x | 3.5 | 5.1 | x
O=C(NCCCNC(=O)c1ccccc1F)c1ccco1 | 36.6* | 2.0 | x | 2.2 | 1.6 | 0.3
CCOC(=O)c1ccc(N(C(=O)c2ccco2)C(C(=O)NC2CCCCC2)c2ccncc2)cc1 (centres undefined) | -1.5 | -3.2 | x | 5.1 | -1.5 | x
O=[N+]([O-])c1cnc(Nc2ccccc2)nc1Nc1ccccc1 | 3.6 | -6.7 | x | -0.8 | -2.8 | x
COCCn1cnc2c1c(=O)n(Cc1ccc(C#N)cc1)c(=O)n2Cc1ccccc1 | 19.6* | 4.0 | x | 2.8 | 9.1 | 2.3
CC(C)c1cccc(C(C)C)c1NC(=O)CN1C(=O)NC2(CCCCCCC2)C1=O | 18.1* | -1.4 | x | -0.3 | x | 7.7
COc1ccccc1CNC(=O)c1c(N)n(CCCN2CCOCC2)c2nc3ccccc3nc12 | x | -1.3 | -7.2 | 2.2 | x | x
O=C1CSC2(C(=O)N3CCCc4cccc2c43)N1c1cccc(C(F)(F)F)c1 (centres undefined) | 18.0* | x | -5.0 | x | -3.1 | 8.1
Cc1nnc(N/N=C\c2ccc(-c3cccc(C(=O)O)c3)o2)n1N | 29.7* | 0.2 | -3.5 | 2.1 | 19.8 | -5.7
COc1ccc(NN=Nc2ccc([N+](=O)[O-])cc2)cc1 | x | 6.1 | x | 16.6 | x | x
COc1cc(N2C(=O)CSC23C(=O)Nc2ccccc23)cc(OC)c1OC (centres undefined) | 15.1* | -2.4 | -1.0 | -2.2 | -6.3 | 16.4*
c1ccc(CCn2c3ccccc3c3nnc(SCc4ccc5nonc5c4)nc32)cc1 | 50.4* | -9.6 | 0.5 | -1.2 | -2.1 | 2.1
CC(=O)SCC(=O)N=c1sc2cc(F)ccc2n1C | 19.5* | -5.5 | -2.8 | -0.5 | -14.3 | 19.1*
COc1ccc2nc(C)cc(SCC(=O)N/N=C/c3cccc4ccccc34)c2c1 | -1.0 | -5.6 | -5.2 | -1.9 | -8.9 | x
COc1ccc(-c2cc(C(=O)NCCN3CCOCC3)c3ccccc3n2)c(OC)c1 | 17.0* | 6.6 | 0.5 | 2.9 | 13.8 | -0.7
CCOC(=O)c1ccc(N=C2SC(C(=O)NC)CC(=O)N2Cc2ccc(F)cc2)cc1 (centres undefined) | -8.0 | -4.0 | -7.9 | -0.1 | 4.4 | x
SMILES | PAD4 inh | SIAE inh | RBBP9 inh | PRMT1 inh | GSTO1 counter | PAD4 confirm
O=C(CSC1=NCCS1)Nc1ccc(F)cc1 | -1.4 | 1.8 | -7.0 | 3.2 | -11.0 | x
COc1ccc2c(c1)oc(=O)c1ccccc12 | 15.1* | 1.6 | -1.6 | 2.0 | 9.5 | 22.6*
CC1CC(C)(C)N2C(=O)C3(Nc4ccccc4S3)c3cccc1c32 (centres undefined) | 22.9* | x | -1.2 | x | 3.8 | 27.7*
COc1cccc(/C=N/Nc2nnc(C)n2N)c1OCc1ccccc1Cl | 22.1* | -2.9 | -8.7 | 0.5 | 24.7 | 8.3
COC(=O)Nc1ccc(SCC(=O)c2cccc([N+](=O)[O-])c2)cc1 | 25.8* | 8.3 | x | 69.0* | 10.5 | 18.8*
Cc1nnc(N/N=C/c2ccc(Br)cc2)n1N | 35.9* | 0.0 | x | 0.5 | 8.0 | 10.5
O=C(CC(=O)c1ccccc1)Nc1cccnc1 | 0.8 | 5.0 | -0.6 | 7.5 | -1.6 | x
CC[C@]1(C(=O)OC)[C@H]2C(=O)N(C)C(=O)[C@H]2[C@H]2CN=C(SCc3ccc(OC)cc3)N21 | -0.3 | 5.7 | x | -0.5 | x | x
Cn1c(=O)c2c(ncn2CC(=O)Nc2nc(-c3ccccc3Cl)cs2)n(C)c1=O | 90.0* | -7.2 | -3.4 | 5.5 | -1.6 | 2.3
Cc1ccc(S(=O)(=O)Nc2ccc(-c3cn4ccc(C)cc4n3)cc2)cc1 | -1.4 | -1.6 | -8.0 | 5.6 | -9.3 | x
CCC(=O)NC1=C(NC(C)c2ccccc2)C(=O)c2ccccc2C1=O (centres undefined) | -8.2 | 5.0 | -9.9 | -1.2 | 14.1 | x
O=C(NC1CCCCN(Cc2ccc(Cl)cc2)C1=O)c1ccc(Cl)cc1Cl (centres undefined) | x | -1.1 | x | -3.0 | x | x
CCCn1c(CN2CCN(C(=O)OCC)CC2)nc2cc(NC(=O)CC)ccc21 | 14.9* | 2.4 | x | 0.2 | 9.8 | 2.0
Cc1ccc(S(=O)(=O)NC(C(=O)N2CCOCCOCCOCCOCC2)C(C)C)cc1 (centres undefined) | -6.0 | -1.8 | x | 2.0 | 6.2 | x
Nc1nc(-c2ccco2)cs1 | 2.1 | 0.1 | 6.0 | 8.4 | 5.9 | x
N#C/C(=C\c1ccc(O)c(Br)c1)C(=O)NCc1ccccc1 | -1.2 | -8.2 | -8.8 | 1.1 | -2.8 | x
O=[N+]([O-])c1cnc(N2CCCCC2)c([N+](=O)[O-])c1 | 40.7* | 9.0 | 4.5 | 9.1 | 9.0 | -2.8
COc1ccc(NC(=O)CN(C)C(=O)c2cc3c(s2)CCCCC3)cc1 | 2.6 | -1.0 | x | 5.2 | -3.4 | x
O=C(NCCc1ccccc1F)C1CC(O)CN1C(=O)Nc1ccccc1 (centres undefined) | x | 2.4 | x | 1.1 | x | x
CC(=O)OC(C)C1C2=C(C(=O)CC1(C)O)C(=O)c1c(ccc(-c3ccc4c(c3O)C(=O)C3=C(C4=O)C(C(C)OC(C)=O)C(C)(O)CC3=O)c1O)C2=O (centres undefined) | x | 0.9 | x | 10.3 | x | x
COc1ccc(-c2nc(C(=O)NCCCN3CCOCC3)cc3c2[nH]c2ccccc23)cc1OC | 59.0* | -22.5 | x | 0.9 | -15.8 | 67.4*
Cc1nc(NS(=O)(=O)c2ccccc2)sc1NC(=O)Nc1ccccc1 | 5.6 | 9.0 | 3.1 | -0.5 | 8.2 | x
CCOc1ccc(S(=O)(=O)N(C)CC(=O)NCc2ccco2)cc1 | 1.4 | -9.8 | x | 0.5 | -0.2 | x
